Assay outcomes: PubChem BioAssay, several laboratories
DAX1 inh-1: DAX1 (NR0B1) inhibitors on StAR promoter, primary screen, cell-based, luminescence, SF-1 (NR5A1), full-length DAX-1. actives 1.1% (n = 370,000). inhibition, % at 6.8 µM. AID 652010, 2013. HEK293T StAR-luciferase reporter, SF-1/DAX-1 repression relief;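 active = inhibition above the mean over all tested compounds plus 3 SD, cut at about 3.6% in these data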;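 note: higher inhibition means more luminescence from relief of DAX-1 repression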
NR2E3 ag-1: inhibitors of NR2E3-RetCOR corepressor binding, primary screen, NR2E3 agonist project, biochemical, TR-FRET, GST-NR2E3, biotin-RetCOR | actives 0.12% (n = 320,000) | 1536-well | Photoreceptor-specific nuclear receptor (Homo sapiens), Q9Y5X4 | inhibition of corepressor binding, % at 4.78 µM;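 active = percent inhibition above the cutoff of mean plus 3 SD of all tested compounds, set per screening campaign, cut at about 20% in these data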
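System: GST-tagged NR2E3 plus biotinylated RetCOR corepressor; Amount: 1.35 nM GST-tagged NR2E3 final; Dosing: single nominal compound dose of 4.8 µM; Schedule: 5 h incubation at 4 °C; Technique: TR-FRET with europium anti-GST and streptavidin-D2, 340 nm excitation; Controls: biotin wells as high control, 0.6% DMSO wells as low control.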
JMJD2C inh: inhibitors of GASC-1 histone demethylase, primary screen, biochemical, fluorescence, DELFIA europium. inhibition, % at 2.35 µM. Lysine-specific demethylase 4C (Homo sapiens), Q9H3R0. AID 2099, 2009. actives 0.069% (n = 330,000). GST-JMJD2C(1-420) H3K9me3 demethylation;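 active = more than half of a compound's replicate wells show inhibition beyond 50%, single wells judged on their own value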;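 note: signal counts dimethyl H3K9 product captured on neutravidin plate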
DAX1 inh-2: DAX1 (NR0B1) inhibitors, primary screen, cell-based, HEK293, Gal4-DAX1, luciferase luminescence. Nuclear receptor subfamily 0 group B member 1 (Homo sapiens), P51843. HEK293 Gal4-DAX1 luciferase reporter. inhibition, % at 6.75 µM. actives 0.99% (n = 340,000). AID 504766, 2011;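 active = inhibition above the mean over all tested compounds plus 3 SD, cut at about 4.2% in these data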;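 note: inhibition shows as a rise in luminescence from relieved DAX1 repression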
Target sequence (P51843 207-470 limits assumed): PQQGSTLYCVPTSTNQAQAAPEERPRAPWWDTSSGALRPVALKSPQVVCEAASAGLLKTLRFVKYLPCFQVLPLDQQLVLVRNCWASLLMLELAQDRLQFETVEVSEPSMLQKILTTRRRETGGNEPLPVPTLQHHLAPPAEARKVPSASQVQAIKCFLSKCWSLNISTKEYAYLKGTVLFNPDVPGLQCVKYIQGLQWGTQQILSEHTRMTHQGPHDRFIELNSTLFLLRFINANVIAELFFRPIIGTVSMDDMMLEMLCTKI
SMARCA2 act: SMARCA2 (BRM) function activators, primary screen, cell-based, luminescence, high throughput | MG213 cells, MMTV-luciferase reporter, dexamethasone, overnight | actives 1% (n = 370,000) | activation, % at 9.1 µM; in the data active = activation above about 7.8%
NR2E3 ag-2: NR2E3 agonists in two-hybrid cells, primary screen, cell-based, luminescence, CHO-S, Gal4-NCOR/VP16-NR2E3; Photoreceptor-specific nuclear receptor (Homo sapiens), Q9Y5X4; luciferase; inhibition of corepressor binding, % at 3.98 µM; actives 0.35% (n = 360,000); AID 602229, 2012;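 active = inhibition above the mean of all tested compounds plus 3 SD, cut at about 70% in these data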;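 note: higher means lower luciferase signal from less NR2E3 corepressor binding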
DAX1 conf: DAX1 (NR0B1) inhibitors relieving SF-1 repression, confirmation, cell-based, luminescence, HEK293T, full-length DAX-1, SF-1 activated StAR promoter. shares compounds with DAX1 inh-1. HEK293T StAR-promoter luciferase reporter, SF-1/DAX-1 repression. inhibition, % at 6.8 µM. actives 87% (n = 2,400). AID 652134, 2013;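 active = inhibition above the average of every tested compound plus 3 SD, cut at about 3.8% in these data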
Target sequence (P51843 whole entry, looked up): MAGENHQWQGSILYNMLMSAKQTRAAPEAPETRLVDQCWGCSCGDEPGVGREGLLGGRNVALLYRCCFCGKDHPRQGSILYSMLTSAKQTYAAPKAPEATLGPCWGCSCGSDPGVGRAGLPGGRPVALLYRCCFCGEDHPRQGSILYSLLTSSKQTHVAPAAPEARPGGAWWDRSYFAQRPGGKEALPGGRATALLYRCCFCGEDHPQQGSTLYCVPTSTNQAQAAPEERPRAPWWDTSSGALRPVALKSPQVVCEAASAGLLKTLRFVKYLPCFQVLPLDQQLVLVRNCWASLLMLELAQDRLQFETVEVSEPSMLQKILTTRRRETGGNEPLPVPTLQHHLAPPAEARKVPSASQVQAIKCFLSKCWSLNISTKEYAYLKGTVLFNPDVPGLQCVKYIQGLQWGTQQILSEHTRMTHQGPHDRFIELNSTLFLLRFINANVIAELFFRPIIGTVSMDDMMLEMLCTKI
SF1 mutant ctr: StAR reporter signal changes without DAX1, counter-screen for DAX1 inhibitor project, cell-based, luminescence, AF-2 mutant SF-1, transactivation. inhibition, % at 6.8 µM. actives 78% (n = 2,400). shares compounds with DAX1 inh-1. HEK293 StAR-luciferase, SF-1 AF2 mutant. AID 652136, 2013;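 active = inhibition above the mean of all tested compounds plus 3 SD, cut at about 3% in these data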
SMARCA2 act conf: SMARCA2 (BRM) function activators, confirmation, cell-based, luminescence, triplicate. shares compounds with SMARCA2 act. activation, % at 9.1 µM. MG213 cells, MMTV-luciferase with dexamethasone, overnight; MG213 cells expressing E1A, Rb sequestered; DMSO wells 0%, reference activator 100%. actives 30% (n = 3,500);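 active = activation above its plate's cutoff, the mean activation of tested wells plus 3 SD, cut at about 7.9% in these data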
VP16 Luc act: GAL4-VP16 luciferase reporter activation, counter-screen for SMARCA2 (BRM) activator project, cell-based, pG5luc, luminescence, high throughput | HEK293 GAL4-VP16 pG5luc reporter; scaled: DMSO wells 0%, SAHA wells 100% | actives 41% (n = 3,500) | activation, % at 9.1 µM | shares compounds with SMARCA2 act;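 active = activation above the solvent-only control well mean plus 3 SD, averaged across control plates, cut at about 5.2% in these data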
Numbers stand for hits. Compounds with a hit are over-represented: about 3.2% of the library has one in this group of screens.

COc1cc(-c2cnc3c(NC(C)=O)cc(-c4ccc(N5CCN(C)CC5)cc4)cn23)cc(OC)c1OC was read as DAX1 inh-1 inactive, SMARCA2 act inactive and NR2E3 ag-2 inactive.
For Cc1ccc(OCc2cc(C(=O)N3CCN(c4ccccc4)CC3)no2)cc1C the results were DAX1 inh-1 5.8, NR2E3 ag-1 inactive, JMJD2C inh inactive, DAX1 inh-2 inactive, SMARCA2 act 13, NR2E3 ag-2 inactive, DAX1 conf 11, SF1 mutant ctr 6.5, SMARCA2 act conf inactive and VP16 Luc act 6.4.
COc1ccc(CCn2c(C)cc(C(=O)COC(=O)c3cnccn3)c2C)cc1 was read as DAX1 inh-1 inactive, NR2E3 ag-1 inactive, JMJD2C inh inactive, DAX1 inh-2 inactive, SMARCA2 act inactive and NR2E3 ag-2 inactive.
COc1ccc2cc3cc(C(=O)N4CCCC(C)C4)oc3nc2c1 (stereo not drawn) was read as DAX1 inh-1 7.4, NR2E3 ag-1 inactive, JMJD2C inh inactive, DAX1 inh-2 inactive, SMARCA2 act 8.8, NR2E3 ag-2 inactive, DAX1 conf 12, SF1 mutant ctr 8.9, SMARCA2 act conf inactive and VP16 Luc act 9.2.
COc1ccc(CN2CN3Cc4ccccc4C3CS2(=O)=O)cc1 (stereo not drawn) was read as DAX1 inh-1 inactive and SMARCA2 act inactive.
For Cc1ccc(C(=O)COC(=O)c2cc(=O)[nH]c3ccccc23)cc1 the results were DAX1 inh-1 inactive, NR2E3 ag-1 inactive, JMJD2C inh inactive, DAX1 inh-2 inactive, SMARCA2 act inactive and NR2E3 ag-2 inactive.
CCc1ccc(C2=NN(C(=O)OC)C(O)(C(F)(F)F)C2)cc1 (stereo not drawn) was read as DAX1 inh-1 6.6, NR2E3 ag-1 inactive, JMJD2C inh inactive, DAX1 inh-2 inactive, SMARCA2 act inactive, NR2E3 ag-2 inactive, DAX1 conf 12 and SF1 mutant ctr 5.4.
Screening O=C(NC1CCCCC1)c1ccc(-c2ccccc2[N+](=O)[O-])o1 returned DAX1 inh-1 9.3, NR2E3 ag-1 inactive, JMJD2C inh inactive, DAX1 inh-2 inactive, SMARCA2 act 10.7, NR2E3 ag-2 inactive, DAX1 conf 8.9, SF1 mutant ctr 5.5, SMARCA2 act conf 8.7 and VP16 Luc act 12.3.
COC(=O)c1cc2c(C)c(C)c3ccccn3c-2c1C(=O)OC was read as DAX1 inh-1 inactive, NR2E3 ag-1 inactive, JMJD2C inh inactive, DAX1 inh-2 inactive, SMARCA2 act inactive and NR2E3 ag-2 inactive.
Screening COC(=O)C1CCC(=O)N1C(c1ccc(OC)cc1)c1cc(OC)c(OC)c(OC)c1 (stereo not drawn) returned DAX1 inh-1 6.2, DAX1 inh-2 inactive, SMARCA2 act inactive, NR2E3 ag-2 inactive, DAX1 conf 19.5 and SF1 mutant ctr inactive.
For O=C(NCCC1=CCCCC1)c1ccc([N+](=O)[O-])cc1 the results were DAX1 inh-1 4.6, NR2E3 ag-1 inactive, JMJD2C inh inactive, DAX1 inh-2 inactive, SMARCA2 act 9.5, NR2E3 ag-2 inactive, DAX1 conf 13, SF1 mutant ctr 7.2, SMARCA2 act conf 13 and VP16 Luc act 12.
Screening CCCCNC(=O)C[C@@H]1C[C@@]2(C(=O)OCC)CCCC=C2N(CCc2ccc(OC)c(OC)c2)C1=O returned DAX1 inh-1 5.2, SMARCA2 act inactive, DAX1 conf inactive and SF1 mutant ctr inactive.
For COc1ccc(Br)cc1CN(C)CC(=O)NCCc1ccccc1 the results were DAX1 inh-1 inactive, NR2E3 ag-1 inactive, JMJD2C inh inactive, DAX1 inh-2 inactive, SMARCA2 act inactive and NR2E3 ag-2 inactive.
`O[C@H]1C[C@H](c2ccc(Cl)cc2)N(CC2CCCCC2)C[C@@H]1n1cc(C2CC2)nn1` gave DAX1 inh-1 inactive, DAX1 inh-2 inactive, SMARCA2 act inactive and NR2E3 ag-2 inactive.
`CCCN1CCN(C(=O)c2cc3c(s2)-c2ccccc2OC3)CC1` gave DAX1 inh-1 5.4, NR2E3 ag-1 inactive, JMJD2C inh inactive, DAX1 inh-2 inactive, SMARCA2 act inactive, NR2E3 ag-2 inactive, DAX1 conf 9.9 and SF1 mutant ctr 5.2.
COc1ccc(S[C@]2(C(=O)N3CCN(c4ncccn4)CC3)CC(=O)N(S(=O)(=O)c3ccc(F)cc3)[C@@H]2c2ccc(OC)cc2)cc1 was read as DAX1 inh-1 inactive and SMARCA2 act inactive.
Cc1ccc(-c2nc3c4ccccc4ccn3c2CC2CCCCC2)cc1 was read as DAX1 inh-1 inactive, SMARCA2 act inactive and NR2E3 ag-2 inactive.
Screening COc1ccc(-c2cc(=O)c3ccccc3s2)cc1 returned DAX1 inh-1 6.9, NR2E3 ag-1 inactive, JMJD2C inh inactive, DAX1 inh-2 inactive, SMARCA2 act 8.8, NR2E3 ag-2 inactive, DAX1 conf 16.8, SF1 mutant ctr 11.1, SMARCA2 act conf inactive and VP16 Luc act 9.7.
`COC(=O)[C@]12C[C@H](CC(=O)NCc3cccc4ccccc34)C(=O)N(Cc3cccc4ccccc34)C1=C[C@H](C(C)(C)C)O[C@@H]2C` gave DAX1 inh-1 inactive and SMARCA2 act inactive.
Screening CC(=O)c1sc(NC(=O)c2ccc(C(C)(C)C)cc2)nc1C returned DAX1 inh-1 7.6, NR2E3 ag-1 inactive, JMJD2C inh inactive, DAX1 inh-2 inactive, SMARCA2 act 8.2, NR2E3 ag-2 inactive, DAX1 conf 14, SF1 mutant ctr 9.6, SMARCA2 act conf 8.0 and VP16 Luc act 18.
